Assay results as given in BindingDB's records for doi:10.1021/jm048999e (2005).

Target: T1, 5-hydroxytryptamine receptor 1A (Rattus norvegicus, UniProt P19327)
T1 sequence (P19327 whole entry): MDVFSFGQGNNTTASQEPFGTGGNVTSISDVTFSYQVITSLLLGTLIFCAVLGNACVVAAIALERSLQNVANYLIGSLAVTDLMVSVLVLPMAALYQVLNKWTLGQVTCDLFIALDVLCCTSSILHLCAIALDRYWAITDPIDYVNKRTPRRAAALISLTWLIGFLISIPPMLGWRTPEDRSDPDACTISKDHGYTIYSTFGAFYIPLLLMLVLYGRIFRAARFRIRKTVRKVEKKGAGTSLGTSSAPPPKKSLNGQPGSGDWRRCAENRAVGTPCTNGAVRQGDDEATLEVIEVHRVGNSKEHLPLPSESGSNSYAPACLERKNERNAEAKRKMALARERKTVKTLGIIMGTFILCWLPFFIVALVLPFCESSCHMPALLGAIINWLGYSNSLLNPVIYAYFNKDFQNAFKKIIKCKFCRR
Assay: In vitro inhibition of [3H]8-OH-DPAT binding to 5-hydroxytryptamine 1A receptor in rat cerebral cortex membranes
How it was run: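 Rat cerebral cortex membranes (about 1 mg protein) incubated 15 min at 37 °C with 0.6 nM [3H]-8-OH-DPAT in 50 mM Tris-HCl, pH 7.4, containing 10 nM clonidine and 30 nM prazosin. Nonspecific binding with 10 µM 5-HT. Compounds screened at 10^-6 M; curves run if displacement exceeded 55%. Filtration, scintillation counting, triplicates, 2-4 experiments; Ki by Cheng-Prusoff.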

Q: Which Ki does the source give for `O=c1n(CN2CCN(c3cccc4ccccc34)CC2)c(O)c2n1CCC2` [2-(4-Naphthalen-1-yl-piperazin-1-ylmethyl)-tetrahydro-pyrrolo[1,2-c]imidazole-1,3-dione] here?
A: 10.4 nM
